Measurements from the EternaBench riboswitch data.

Test system: MS2 coat protein
Assay: apparent Kd, MS2 coat protein; higher = weaker binding; RNA-MaP array; FMN 200 µM where present
Procedure, shortened: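 The apparent Kd is the median of filtered binding-curve fits, one per cluster, to green signal normalised to red-channel RNA signal and control-cluster median Fmax. The clusters were on Illumina sequencing chips, and stalled E. coli RNA polymerase had transcribed the designs on them. Titration used SNAP-549-labelled MS2 coat protein from 0.7 or 1.5 nM, doubling to 3 µM, without and then with constant ligand, in 100 mM Tris-HCl pH 7.5, 80 mM KCl, 4 mM MgCl2, BSA, DTT, yeast tRNA and Tween-20.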

[1] = designed as: OFF switch for flavin mononucleotide, no ligand
[2] = ligand present: flavin mononucleotide, designed as: OFF switch for flavin mononucleotide
[3] = designed as: ON switch for flavin mononucleotide, no ligand
[4] = ligand present: flavin mononucleotide, designed as: ON switch for flavin mononucleotide

Sequence	apparent Kd [1]	apparent Kd [2]	apparent Kd [3]	apparent Kd [4]
AUACGUGAGAAGGAUAUCACUCGCCAAAGGCGUUGAGAAGGUUUCACAUGAGGAUCACCCAUGUGCUCUUCUAG	27.7 nM	61.5 nM	–	–
AUACGUGAGAAGGAUAUCACUCGCCAGAGGCGAUGAGAAGGUUUCACAUGAGGAUCACCCAUGUGCUCUUCUAG	32 nM	75.1 nM	–	–
AUAGAGAUAGCGAUAUGAUCGAGAGAUCAUGUCGCUAAGAUUAGAAGGACAUGAGGAUCACCCAUGUAGGAUAUGGGAGUAGAA	–	–	127 nM	49.8 nM
AUAGCAACAUGAGGAUCACCCAUGUAGGAUAUCGCUAUUGUAAUCAUGAAACAUGAUUACAAUAGCGAGAAGGACAUAUGCUAC	9.33 nM	11 nM	–	–
AUAGGGCUACACUGAAAGACACAUGAGGAUCACCCAUGUGAGAGAAGGGCUUCUGGAGGGCUGAGGUAGGAUAUUUCACCUGGG	18.6 nM	22.6 nM	–	–
AUAUAGUCAGGAUAUCGAAAUAUAUAUUAAUAUAUAUAAUACGAGAAGGGACAUGAGGAUCACCCAUGUAGUAA	25.7 nM	31.1 nM	–	–
AUAUAGUCAGGAUAUCGAAGUGAGUGUUGGUUUGUAAGGUACGAGAAGGGACAUGAGGAUCACCCAUGUAGGAA	40.3 nM	38.8 nM	–	–
AUAUAUAGUGUGAGGAUAUGCUGGUCCUUGGAUCAGCAGAAGGCACAUGAGGAUCACCCAUGUAGUUUAUUUUA	31.7 nM	76.7 nM	–	–
AUAUAUAUAAGGUAGGAUAUACUAAAGUAAACAUGAGGAUCACCCAUGUAAAGAAAGAAACUCAUGUAGAAGGACCAUAUAUAUAU	–	–	171 nM	36.5 nM
AUAUCCUAGAUAGGAUAUACUGAGGUUGAAUGGGUAGAAGGAUCGAUAGGGAAGACUACAUGAGGAUCACCCAUGUUGUGUAUU	–	–	99.4 nM	90.2 nM
AUAUCGUUAUCAGGAUAUGGACAGGCCUGUCCGUAUUGAGACAGUAACAUGAGGAUCACCCAUGUCCAGAAGGGAUCGAUGUAU	54.2 nM	48.6 nM	–	–
AUAUCUAUAUCAGGAUAUGGACAGGCCUGUCCGUAUUGAGACAGUAACAUGAGGAUCACCCAUGUCCAGAAGGGAUCGAUGUAU	48 nM	40.2 nM	–	–
AUAUCUUGUCGAGGAUAUGUAGUAUUGAUCUGAAAACAUGAGGAUCACCCAUGUAUACGGUGGGUACAGAAGGUGGAUGUAGAA	416 nM	427 nM	–	–
AUAUGAUAGAUAGGAUAUACUAUGGUUUAAGAAGUAGAAGGAUCAAUUGGGAAAUGUACAUGAGGAUCACCCAUGUUAUAGGUU	–	–	35.2 nM	33.5 nM
AUAUUGAUAGUAAGGAUAUGCGUGUGUGUAGUUAUGCAGAAGGUACAUGAGGAUCACCCAUGUAUUAAUGUGUG	18.1 nM	21.6 nM	–	–
AUAUUUAUUUAGAAGGACAUGAGGAUCACCCAUGUCGCUGGGCGCGGGAAACCGUGCCCGGCCAUGUAGGAUAUAGGUAGAUAU	14.2 nM	12.2 nM	–	–
AUAUUUGUGUAGAAGGUACGUGAUUAGUUAUAGUAAGGAUAUACUGACAUGAGGAUCACCCAUGUAUAAAUGGUUAAAUGUUCU	–	–	27.9 nM	20 nM
AUCAAUCACAUAGGAUAUAGAAUAUUAUAUUUUUACAUGAGGAUCACCCAUGUUUUAUUGGGAUUCUAGAAGGAUGAGUUAUUA	–	–	130 nM	118 nM
AUCAGCUCGUAAGGAUAUACGUCACUGCGUCAGCAGUGUGGUAAGAUCACAUGAGGAUCACCCAUGUAGAAGGGACGAGCUGAU	15.6 nM	142 nM	–	–
AUCAGCUCGUCAGGAUAUACGUCACGGCGUCAGCAGUGUGGUAAGAUCACAUGAGGAUCACCCAUGUAGAAGGGACGAGCUGAU	19.5 nM	226 nM	–	–
AUCAGCUCGUCAGGAUAUACGUCACUGCGACAGCAGUGUGGUAAGAUCACAUGAGGAUCACCCAUGUAGAAGGGACGAGCUGAU	14.2 nM	297 nM	–	–
AUCAGCUCGUCAGGAUAUACGUCACUGCGUCAGCAAUGUGGUAAGAUCACAUGAGGAUCACCCAUGUAGAAGGGACGAGCUGAU	29.9 nM	289 nM	–	–
AUCAGCUCGUCAGGAUAUACGUCACUGCGUCAGCACUGUGGUAAGAUCACAUGAGGAUCACCCAUGUAGAAGGGACGAGCUGAU	17.7 nM	172 nM	–	–
AUCAGCUCGUCAGGAUAUACGUCACUGCGUCAGCAGAGUGGUAAGAUCACAUGAGGAUCACCCAUGUAGAAGGGACGAGCUGAU	39.5 nM	421 nM	–	–
AUCAGCUCGUCAGGAUAUACGUCACUGCGUCAGCAGUGUGGUAAGAUCACAUGAGGAUCACCCAUGUAGAAGGGACGAGCCGAU	13.2 nM	306 nM	–	–
AUCAGCUCGUCAGGAUAUACGUCACUGCGUCAGCAGUGUGGUAAGAUCACAUGAGGAUCACCCAUGUAGAAGGGACGCGCUGAU	13.3 nM	226 nM	–	–
AUCAGCUCGUCAGGAUAUACGUCACUGCUUCGGCAGUGUGGUAAGAUCACAUGAGGAUCACCCAUGUAGAAGGGACGAGCUGAA	13.3 nM	259 nM	–	–
AUCAGCUCGUCAGGAUAUACGUCACUGCUUCGGCAGUGUGGUAAGAUCACAUGAGGAUCACCCAUGUAGAAGGGACGAGCUGAC	13.6 nM	237 nM	–	–

Sequence	apparent Kd [1]	apparent Kd [2]	apparent Kd [3]	apparent Kd [4]
AUCAGCUCGUCAGGAUAUGCAUCACUGCUUCGGCAGUGUGGUAAGAUCACAUGAGGAUCACCCAUGUAGAAGGGACGAGCUGAU	9.83 nM	69.4 nM	–	–
AUCAGCUCGUGAGGAUAUACAUGAUAGAUCGAUUAAUUAAUUAAUUUAACAUGAGGAUCACCCAUGUAGAAGGCACGAGCUGAU	56.1 nM	61.7 nM	–	–
AUCAGCUCGUGAGGAUAUACGUCACUGCGUCAGCAGUGUGGUAAGAUCACAUGAGGAUCACCCAUGUAGAAGGGACGAGCUGAU	15.6 nM	45.9 nM	–	–
AUCAUCUUGUCAGGAUAUGCGUGUCAACGAAAGUAGACAAUCUUGAUAACAUGAGGAUCACCCAUGUAGAAGGGACGAGAUGAU	21 nM	21.9 nM	–	–
AUCAUGAGAGGAUAUACAUGAGGAUCACCCAUGUUGUUAACACCAUGAGCUCAUUUACGUAGAAGGCUCAUUUG	28.1 nM	51.9 nM	–	–
AUCAUGUCAGGAUAUGUGAUAUGGAUCUUCGGAUCAAGUUCACAGAAGGGACAUGAGGAUCACCCAUGUCGAAC	50.6 nM	91.7 nM	–	–
AUCCAGCGAGGAUAUACUUUGAUUUUUUCGUUUUGUCUCGAACAUGAGGAUCACCCAUGUAGAAGGUGCUUCAC	67.1 nM	59.8 nM	–	–
AUCCGGCGUGUAGGAUAUGGAUCCGAUUAGGAUCCAGAAGGACAUGAGGAUCACCCAUGUACAUGUAAACAGUCAUCACCGGAA	10.2 nM	49.4 nM	–	–
AUCGGAAUGUAGAAGGGUGACAUGAGGAUCACCCAUGUACAAAUGCGUUUUUCGGUAAUUGAUCCACAGGAUAUACUGUCCGAG	–	–	1080 nM	794 nM
AUCGGGAGAGGAUAUACAUGAGGAUCACCCAUGUUGGGAACAUCGGUUUGUUAGUUGCGUAGAAGGCUCGGGCG	46.4 nM	66.3 nM	–	–
AUCUACCUAGGAUAUACAUGAGGAUCACCCAUGUACAGUUUCAACUAGGGAAACACACGUAGAAGGAGGUAGAU	13.6 nM	32.6 nM	–	–
AUCUACCUAGGAUAUACAUGAGGAUCACCCAUGUACAGUUUCAUCUAGGGAUACUCACGUAGAAGGAGGUAGAU	36.6 nM	21.5 nM	–	–
AUCUAUCAUGUAGGAUAUGCGUGGCGAAGCUAUGCAGAAGGACAUGAGGAUCACCCAUGUCUUUCUGUCUGCGGACGGACAGGA	23.6 nM	72.7 nM	–	–
AUCUCGUCAGGAUAUUGGAUCUGGAUCGAAAGGUCUAGGUCUAAGAAGGGACAUGAGGAUCACCCAUGUCUGGU	22.9 nM	69.6 nM	–	–
AUCUGCUCGUCAGGAUAUACGUCACUGCGUCAGCAGUGUGGUAAGAUCACAUGAGGAUCACCCAUGUAGAAGGGACGAGCUGAU	12.9 nM	268 nM	–	–
AUGAGGUUAGGAUAUACAUGAGGAUCACCCAUGUUGAAGGGUUAGGUAGGCGGAGCUGGUAGAAGGAACGGAGC	57.3 nM	36.9 nM	–	–
AUGAGUAAAGCAGGAUAUCUAUUGUCUCUGUAACAUGAGGAUCACCCAUGUAGAGAAGGGCUUAGUCAUACUCUUCGGAGUUGA	7.27 nM	9.55 nM	–	–
AUGCUAUACGAAGGAUAUGGUUACAUGAGGAUCACCCAUGUAUUUUUUGUGAUCUUGUUUAAGUUCCAGAAGGUCGUAUAGCUA	486 nM	617 nM	–	–
AUGCUUCACACAGGAUAUACAUGAGGAUCACCCAUGUGUCCAAAGUAGCCGACACGAGCUACGUCGUAGAAGGGUGUGAAGCAU	18.8 nM	87.3 nM	–	–
AUGCUUCACACAGGAUAUUACAACAUGAGGAUCACCCAUGUACAUGACAUGAGGAUCACCCAUGUUAAGAAGGGUGUGAAGCAU	261 nM	505 nM	–	–
AUGGACGCAGGAUAUACAUGAGGAUCACCCAUGUGAGGUAGGUAAGUAGGAAGUGAAGGUAGAAGGGCGAGAGA	67.2 nM	95.3 nM	–	–
AUGGACGUCGUAGGAUAUGUAGGAUUCUCCUACAUGAGGAUCACCCAUGUUGACAUGGAGGACGGACAGAAGGACGGUGUCCAU	–	–	13.2 nM	5.31 nM
AUGGACGUCGUAGGAUAUGUAGGAUUCUCGUACAUGAGGAUCACCCAUGUUGACGUCGAGGACGGACAGAAGGGCGGUGUCCAU	–	–	42.3 nM	8.01 nM
AUGGACGUCGUAGGAUAUGUAGGAUUCUCGUACAUGAGGAUCACCCAUGUUGACGUCGAGGACGGACAGAAGGGCGGUGUCUAU	–	–	64.6 nM	9.38 nM
AUUACAUGAGGAUCACCCAUGUACGGCACGUUUCAAAACAGUGAGGAUAUACGAUAUGUAGGAACGUAGAAGGCACUGGGUGCA	–	–	82.7 nM	35.9 nM
AUUAUAUAGAAAGGAUAUAGAAUAUUAUUUUAACAUGAGGAUCACCCAUGUAACCUUAUGUGUAGCUAGAAGGUUCAUUUAUUA	61.8 nM	78.1 nM	–	–
AUUAUAUAGACAGGAUAUUGAUUAUUAUUUUAACAUGAGGAUCACCCAUGUAACCUUAUGUGUAGCAAGAAGGGUCAUUUAUUA	84.3 nM	185 nM	–	–
